Apaf-1 inh = human Apaf-1 inhibition. O14727. AID 489030. actives 0.71% (n = 330,000). inhibition, % at 20 µM. reconstituted apoptosome caspase-3 activity, DEVD-Rh110 fluorescence; active = inhibition of at least 40% at 20 µM;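 also: plate controls were DMSO wells for no effect and DEVD-CHO caspase inhibitor wells for full effect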
Target sequence (O14727 whole entry, looked up): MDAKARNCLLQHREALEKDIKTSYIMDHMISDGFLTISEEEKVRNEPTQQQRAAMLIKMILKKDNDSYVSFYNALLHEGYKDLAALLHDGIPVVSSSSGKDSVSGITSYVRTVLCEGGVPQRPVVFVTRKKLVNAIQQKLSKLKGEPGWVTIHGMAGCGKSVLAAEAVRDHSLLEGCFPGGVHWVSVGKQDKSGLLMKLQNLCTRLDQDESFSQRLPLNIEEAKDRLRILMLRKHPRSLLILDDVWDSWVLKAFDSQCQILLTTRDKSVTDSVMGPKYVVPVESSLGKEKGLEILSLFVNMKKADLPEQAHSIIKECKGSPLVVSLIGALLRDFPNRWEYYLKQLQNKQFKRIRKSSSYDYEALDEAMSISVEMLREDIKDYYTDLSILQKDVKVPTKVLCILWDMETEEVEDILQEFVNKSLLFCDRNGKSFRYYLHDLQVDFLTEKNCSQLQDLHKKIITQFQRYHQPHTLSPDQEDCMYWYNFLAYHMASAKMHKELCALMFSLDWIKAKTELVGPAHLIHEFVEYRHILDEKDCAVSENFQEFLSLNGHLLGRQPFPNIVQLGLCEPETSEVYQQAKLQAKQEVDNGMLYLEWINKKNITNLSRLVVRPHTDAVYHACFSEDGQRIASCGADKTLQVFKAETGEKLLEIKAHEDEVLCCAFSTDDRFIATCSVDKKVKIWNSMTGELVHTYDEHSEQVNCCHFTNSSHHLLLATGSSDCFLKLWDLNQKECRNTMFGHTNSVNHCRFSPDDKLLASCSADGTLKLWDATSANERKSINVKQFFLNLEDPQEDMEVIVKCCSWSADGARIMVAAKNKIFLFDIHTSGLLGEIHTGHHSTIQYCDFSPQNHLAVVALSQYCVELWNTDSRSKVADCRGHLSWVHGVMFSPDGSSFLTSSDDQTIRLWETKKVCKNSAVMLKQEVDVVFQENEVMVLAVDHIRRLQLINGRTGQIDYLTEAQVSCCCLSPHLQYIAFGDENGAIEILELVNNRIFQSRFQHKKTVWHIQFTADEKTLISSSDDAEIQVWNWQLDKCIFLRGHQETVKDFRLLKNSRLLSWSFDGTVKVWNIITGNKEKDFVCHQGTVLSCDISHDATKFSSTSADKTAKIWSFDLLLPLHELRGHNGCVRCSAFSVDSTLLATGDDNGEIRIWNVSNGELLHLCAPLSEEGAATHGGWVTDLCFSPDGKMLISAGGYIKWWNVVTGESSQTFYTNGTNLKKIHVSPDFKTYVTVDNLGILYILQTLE
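System: Apoptosome proteins | Medium: Hepes pH 7.5 with detergent and BSA | Also added: Cytochrome c trigger plus (Z-DEVD)2-Rh110 caspase-3 substrate | Incubation: 30 min compound preincubation, 50 min activation, room temperature | Detection: Rhodamine 110 fluorescence at Ex 480/Em 540 nm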
UBC13 polyUb = blocks human UBC13 polyubiquitin chain formation | AID 485273 | P61088 | TR-FRET | inhibition, % at 20 µM | actives 0.47% (n = 330,000); in the data active = inhibition above about 45%, passing the limit was not always enough
SENP8 block-1 = SENP8 (human) protease inhibition | Q96LD8 | recombinant SENP8, Nedd8 substrate fluorescence | inhibition, % at 20 µM | actives 0.64% (n = 360,000) | AID 602440; in the data active = inhibition mostly above about 40%, no sharp cut-off; inactive = mostly below about 27%
SENP8 block-2 = blocks the human protease SENP8. Q96LD8. inhibition, % at 10 µM. purified SENP8, Z-RLRGG-aminoluciferin cleavage, luminescence. actives 1.2% (n = 330,000); in the data active = inhibition above about 50%
SENP6 inh = inhibitors of human SENP6 protease; Q9GZR1; Recombinant SENP6 catalytic domain, aminoluciferin luminescence; inhibition, % at 10 µM; actives 1.8% (n = 330,000);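 active = inhibition above about 50% at the single tested dose, limit read from the data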;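 also: plate controls were DMSO wells with enzyme for no effect and DMSO wells lacking enzyme for full effect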
SENP7 block = SENP7 protease inhibition; Q9BQF6; recombinant SENP7, Z-RLRGG-aminoluciferin luminescence, 40 min; inhibition, % at 5 µM; actives 1.5% (n = 330,000);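 active = inhibition above about 50% at the single test dose, limit read from the data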;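 also: plate controls were DMSO with enzyme for no effect and no enzyme buffer wells for full effect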
SENP8 inh conf = SENP8 (human) inhibition, single concentration confirmation; inhibition, % at 25 µM; AID 624319; purified SENP8, Nedd8-AMC/pro-Nedd8 cleavage fluorescence, 30 min; shares compounds with SENP8 block-1; actives 15% (n = 1,400); in the data active = inhibition mostly above about 39%, no sharp cut-off; inactive = mostly below about 34%
* marks the source's active call; other numbers are inactive results; / = no result shown. An excerpt weighted towards active compounds, which were near 3% of everything screened.

SMILES	Apaf-1 inh	UBC13 polyUb	SENP8 block-1	SENP8 block-2	SENP6 inh	SENP7 block	SENP8 inh conf
O=C(OCc1cn([C@H]2C[C@H](c3ccc(Cl)cc3)N(C(=O)c3cccs3)C[C@@H]2O)nn1)c1ccccc1	/	/	0	/	/	/	/
COc1ccc2cc(C3CC=C(CO)CN3S(=O)(=O)c3ccccc3[N+](=O)[O-])n(C(=O)OC(C)(C)C)c2c1 (centres undefined)	/	/	7	/	/	/	/
CCOc1[nH]n(-c2ccccc2)c(=O)c1C=Nc1ccc(C(=O)OC)cc1	20	-14	54*	4	13	13	20
COc1cc(CNC(=O)c2cc(-c3cc(OC)ccc3Cl)n[nH]2)cc(OC)c1	/	/	7	/	/	/	/
O=S(=O)(c1ccccc1)N1CCN(C2CCCCCCC2)CC1	4	6	41*	10	4	-6	22
Fc1ccc(Nc2nc(-c3cccnc3)cs2)cc1	-5	-3	1	2	25	34	/
Cc1ccc(NS(=O)(=O)c2cccs2)c(C)c1	4	2	1	1	-9	10	/
O=c1c(N2CCOCC2)nsnc1N1CCOCC1	1	-17	49*	-6	4	1	25
COc1ccc(CC(N)c2csc(Nc3nccc(C(F)(F)F)n3)n2)cc1 (centres undefined)	/	/	17	/	/	/	/
CN(C)c1ccc(NC(=S)c2ccc3ccccc3n2)cc1	20	-55	42*	-12	5	-14	18
CCC(C)[C@H](NC(=O)N1CC(=O)Nc2ccccc21)C(=O)N[C@H](Cc1ccccc1)C(=O)O (some centres undefined)	-7	-6	41*	-9	0	-3	-4
COC(=O)C1=CN(c2ccc(C)cc2)C(N)=C(C#N)C1c1ccccc1F (centres undefined)	/	/	-59	/	/	/	/
CCOCCSc1nc2c(c(=O)[nH]c(=O)n2C)n1CCCc1ccccc1	4	8	44*	1	-2	12	34
COC(=O)CCCC1=CC2=C(c3ccccc3)C(=O)C(C)(OC(=O)C3CCCC3)C(=O)C2=CN1C1CCCCC1 (centres undefined)	27	-23	44*	-14	1	-12	49*
COc1ccc(-c2noc(-c3ccc(Br)o3)n2)cc1	-4	0	-13	0	31	36	/
O=C(Nc1ccc2c(c1)OCO2)c1cc(C2CCCCN2C(=O)c2ccc3c(c2)CCO3)on1 (centres undefined)	/	/	10	/	/	/	/
CC(=O)Nc1ccc(NC(=O)COc2cc(O)c3c(c2)OC(C)(C)CC3=O)cc1	-6	12	41*	-8	-8	5	12
COCCCN1C(=O)C(=O)/C(=C(/O)c2ccc(S(=O)(=O)N3CCCCC3)cc2)C1c1ccc(O)cc1 (centres undefined)	15	-16	45*	4	18	8	12
Cc1cc(C)n(-c2ccc(C(=O)N3CCN(S(=O)(=O)c4ccc(Br)cc4Cl)CC3)cc2)n1	/	/	42*	/	/	/	8
C[C@@H]1CN([C@H](C)CO)C(=O)CCCn2nncc2CO[C@@H]1CN(C)C(=O)c1cc(-c2ccccc2)on1	/	/	11	/	/	/	/
O=C(OCc1cn([C@@H]2CN(C(=O)C3CCCCC3)[C@@H](c3ccc(Cl)cc3)C[C@H]2O)nn1)c1ccccc1	/	/	-2	/	/	/	/
O=C(CN1C(=O)CSC1=O)N1CCc2ccccc2C1	19	2	42*	-2	36	3	63*
O=C(N/N=C/c1ccc([N+](=O)[O-])o1)c1ccncc1	15	-20	54*	-2	11	-9	28
COc1ccc(CCn2c(N)c(S(=O)(=O)c3cccs3)c3nc4ccccc4nc32)cc1OC	0	-10	-294	-1	8	3	/
O=C(NCCCN1CCN(Cc2ccccc2)CC1)C1CCN(c2nnc(-n3cccc3)s2)CC1	18	33	22	0	16	-1	/
CS(=O)(=O)NCc1csc(-c2ccccc2)n1	-9	3	44*	-2	15	3	-5
O=C1c2cc([N+](=O)[O-])cc3cc([N+](=O)[O-])cc(c23)C(=O)N1c1ccccn1	/	/	43*	/	/	/	35
COC(=O)C[C@@H]1C[C@@H]2c3cc(NS(=O)(=O)c4ccc(F)cc4)ccc3O[C@@H]2[C@@H](CO)O1	/	/	-1	/	/	/	/

Assay outcomes: PubChem BioAssay, Sanford-Burnham Center for Chemical Genomics
